Reference: ChEMBL document CHEMBL4177644, “Design, synthesis and biological activity of 3-pyrazine-2-yl-oxazolidin-2-ones as novel, potent and selective inhibitors of mutant isocitrate dehydrogenase 1” (Bioorg Med Chem, 2017)

How the values were obtained:
[1] = system: HEK-293T; experiment: Cytotoxicity against HEK293T cells harboring WT-IDH1 at 10 uM after 72 hrs by CellTiter-Glo assay; format: cell-based; settings: human
Summary of the method: (§1)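 HEK-293T cells stably carrying IDH1 wild-type (pMXs-IDH1wt-IRES-BsdR, blasticidin-selected), 10 000 cells per well in DMEM with 10% FCS, 37 °C, 5% CO2. Compound added at the stated concentration for 72 h. Viability read by CellTiter-Glo luminescence.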

[2] = system: Isocitrate dehydrogenase [NADP] cytoplasmic (Homo sapiens), O75874 [R132C]; experiment: Inhibition of IDH1 R132C mutant (unknown origin) expressed in HEK293T cells assessed as reduction in D-2-HG levels at 50 uM after 72 hrs relative to control; values are per cent of control
Sequence of Isocitrate dehydrogenase [NADP] cytoplasmic (Homo sapiens), O75874 [R132C] (O75874 whole entry R132C): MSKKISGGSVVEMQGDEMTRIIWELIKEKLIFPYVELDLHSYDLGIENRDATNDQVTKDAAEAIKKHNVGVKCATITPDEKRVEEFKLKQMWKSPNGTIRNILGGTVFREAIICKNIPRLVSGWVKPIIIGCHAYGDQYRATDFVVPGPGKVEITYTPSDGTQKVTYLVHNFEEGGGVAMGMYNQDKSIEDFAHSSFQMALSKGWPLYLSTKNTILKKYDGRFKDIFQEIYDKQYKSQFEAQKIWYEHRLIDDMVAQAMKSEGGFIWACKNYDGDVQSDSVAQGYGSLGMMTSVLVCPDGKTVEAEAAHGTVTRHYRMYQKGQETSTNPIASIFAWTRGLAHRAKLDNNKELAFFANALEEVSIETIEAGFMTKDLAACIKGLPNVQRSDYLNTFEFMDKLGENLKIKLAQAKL

[3] = system: Isocitrate dehydrogenase [NADP] cytoplasmic (Homo sapiens), O75874 [R132H]; experiment: Inhibition of IDH1 R132H mutant (unknown origin) expressed in HEK293T cells assessed as reduction in D-2-HG levels at 10 uM after 72 hrs relative to control; values are per cent of control
Sequence of Isocitrate dehydrogenase [NADP] cytoplasmic (Homo sapiens), O75874 [R132H] (O75874 whole entry R132H): as the sequence (O75874 whole entry R132C) above, with C132H counted along it

[4] = system: Isocitrate dehydrogenase [NADP] cytoplasmic (Homo sapiens), O75874 [R132H]; experiment: Inhibition of IDH1 R132H mutant (unknown origin) expressed in HEK293T cells assessed as reduction in D-2-HG levels at 50 uM after 72 hrs relative to control; values are per cent of control
[5] = system: Isocitrate dehydrogenase [NADP] cytoplasmic (Homo sapiens), O75874 [R132C]; experiment: Inhibition of IDH1 R132C mutant (unknown origin) expressed in HEK293T cells assessed as reduction in D-2-HG levels at 10 uM after 72 hrs relative to control; values are per cent of control
[6] = system: HEK-293T; experiment: Cytotoxicity against HEK293T cells harboring WT-IDH1 at 50 uM after 72 hrs by CellTiter-Glo assay; format: cell-based; settings: human; summary of the method: as §1
[7] = Cytotoxicity against HEK293T cells harboring WT-IDH1 assessed as cell survival at 10 uM after 72 hrs by CellTiter-Glo assay relative to control; format: cell-based, HEK-293T; settings: human, read-out: Survival
Summary of the method: (§2)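 HEK293 cells stably expressing wild-type IDH1 (cDNA in pMXs-GW-IRES-BsdR, transfected with FuGene HD, selected with blasticidin S), grown in DMEM with 10% fetal calf serum and 1% penicillin/streptomycin at 37 °C, 5% CO2. Seeded at 10 000 cells/well in 96-well plates, treated with compound for 72 h; viability read by CellTiter-Glo luminescence.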

[8] = Cytotoxicity against HEK293T cells harboring WT-IDH1 assessed as cell survival at 50 uM after 72 hrs by CellTiter-Glo assay relative to control; format: cell-based, HEK-293T; settings: human, read-out: Survival; summary of the method: as §2
[9] = Permeability of compound at 25 ug/ml after 18 hrs by PAMPA-BBB assay; format: ADME; settings: read-out: Peff
Summary of the method: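 PAMPA-BBB with porcine polar brain lipid (20 mg/mL, 4 µL per filter). DMSO stock 5 mg/ml diluted in PBS to 25 ug/ml final, 300 uL in donor, 150 µL PBS in acceptor. Sandwich left 18 h at room temperature. Acceptor and reference concentrations read by UV plate reader, Pe calculated by formula. Mean ± SD of three independent experiments.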

| SMILES | Activity [1] | residual activity [2] | residual activity [3] | residual activity [4] | residual activity [5] | Activity [6] | viability at 72 h, 10 µM [7] | viability at 72 h, 50 µM [8] | Papp at 18 h, 25 ug/ml [9] |
| --- | --- | --- | --- | --- | --- | --- | --- | --- | --- |
| CC(C)[C@H]1COC(=O)N1c1cncc(N[C@@H](C)c2ccc(-c3cccc(F)c3)cc2)n1 | Non-Toxic | 50.6% | 97.2% | 34.7% | 116% |  |  |  |  |
| Cc1ccc(-c2ccc([C@H](C)Nc3cncc(N4C(=O)OC[C@@H]4C(C)C)n3)cc2)cc1 | Non-Toxic | 54.8% | 70.5% | 38.7% | 74.9% |  |  |  |  |
| COc1cccc(-c2ccc([C@H](C)Nc3cncc(N4C(=O)OC[C@@H]4C(C)C)n3)cc2)c1 | Non-Toxic | 41.7% | 59.8% | 33.9% | 86% |  |  |  |  |
| CC(C)[C@H]1COC(=O)N1c1ccnc(N[C@@H](C)c2ccc(-c3ccccn3)cc2)n1 | Non-Toxic | 29.7% | 33.9% | 24.7% |  |  |  |  |  |
| CC(C)[C@H]1COC(=O)N1c1cncc(N[C@@H](C)c2ccc(-c3ccc(F)cc3)cc2)n1 | Non-Toxic | 51.3% | 34.3% | 33% | 39% | Toxic |  |  |  |
| CC(C)[C@H]1COC(=O)N1c1cncc(N[C@@H](C)c2ccc(-c3ccc(C(F)(F)F)cc3)cc2)n1 | Non-Toxic | 27.4% | 28% | 30.7% | 39.9% | Toxic |  |  |  |
| CC(C)[C@H]1COC(=O)N1c1cncc(N[C@@H](C)c2ccc(-c3ccc4ccccc4c3)cc2)n1 | Non-Toxic | 73.9% | 85.4% | 39.5% | 71.3% |  |  |  |  |
| Cc1cccc(-c2ccc([C@H](C)Nc3cncc(N4C(=O)OC[C@@H]4C(C)C)n3)cc2)c1 | Non-Toxic | 29.7% | 49.7% | 28.5% | 51.1% |  |  |  |  |
| CC(C)[C@H]1COC(=O)N1c1cncc(N[C@@H](C)c2ccc(-c3ccccc3)cc2)n1 | Non-Toxic | 108% | 50% | 38.8% | 50.4% |  |  |  |  |
| COc1ccc(-c2ccc([C@H](C)Nc3cncc(N4C(=O)OC[C@@H]4C(C)C)n3)cc2)cc1 | Non-Toxic | 51.7% | 47.7% | 31.9% | 51.3% |  |  |  |  |
| Cc1noc(C)c1-c1ccc([C@H](C)Nc2cncc(N3C(=O)OC[C@@H]3C(C)C)n2)cc1 | Non-Toxic | 30.2% | 47.9% | 21.5% | 54.1% | Toxic |  |  |  |
| Cc1ccccc1-c1ccc([C@H](C)Nc2cncc(N3C(=O)OC[C@@H]3C(C)C)n2)cc1 | Non-Toxic | 29.1% | 39.2% | 28.3% | 44.6% |  |  |  |  |
| COc1ccccc1-c1ccc([C@H](C)Nc2cncc(N3C(=O)OC[C@@H]3C(C)C)n2)cc1 | Non-Toxic | 28.2% | 31.9% | 24.6% | 40.6% |  | 89.8% | 74.5% | 6.65 ×10⁻⁶ cm/s |
| CNCCCN1c2ccccc2CCc2ccccc21 [DESIPRAMINE] |  |  |  |  |  |  |  |  | 8.82 ×10⁻⁶ cm/s |
| CC(C)[C@H]1COC(=O)N1c1cncc(N[C@@H](C)c2ccc(-c3ccccc3F)cc2)n1 | Non-Toxic | 44.1% | 78.4% | 28% | 89.9% |  |  |  |  |
